This passage reports self-cleavage results from the RNAGym collection of RNA variant scans (doi:10.1002/anie.201605470).

B1: Osa-1-4 twister ribozyme (parent)
chain: CCGCCUAACACUGCCAAUGCCGGUCCCAAGCCCGGAUAAAAGUGGAGGGGGCGG

In the data set the parent is B1. Nature of the data set: self-cleavage, relative activity (ratio to wild type); higher = more cleavage; co-transcriptional. In short, it runs like this: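 Relative activity is the fraction cleaved divided by that of the wild-type ribozyme. The library came from a DNA template for a 54-nucleotide Oryza sativa twister ribozyme, doped at the 48 positions downstream of the cleavage site with 97 % wild-type base and 1 % of each other base. After 2 h of in vitro transcription at 37 °C with co-transcriptional self-cleavage, the RNA was reverse-transcribed with a template-switching oligonucleotide, amplified by PCR and deep-sequenced, and reads with or without upstream sequence gave the cleavage status.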
In the case of CCGCCUAACACUGCCAAUGCCGGUCCCAAGCCCGGAUGAAAGUGCAGGGGGCGG [A38G G45C], the self-cleavage came out at 0.07.

For CCGCCUAACACUGCCAAUGCCGGUCCCAAACCCGGAUGAAAGUGGAGGGGGCGG [A38G G30A], the self-cleavage worked out at 0.05.

On to CCGCCUAACACUGCCAAUGCCGGUCCCAAUCCCGGAUGAAAGUGGAGGGGGCGG [A38G G30U], for which the self-cleavage is 0.04.

As for CCGCCUAACACUGCCAAUGCCGGUCCCAACCCCGGAUGAAAGUGGAGGGGGCGG [A38G G30C], the self-cleavage was 0.04.

On to CCGCCUAACACUGCCAAUGCCGGUCCCAAGCCCGGAUGAAAGUGGAGGGGCCGG [A38G G51C], for which the self-cleavage amounted to 0.11.

Regarding CCGCCUAACACUGCCAAUGCCGGUCCCAAGCCCGGAUGAAAGUGGAGGGGUCGG [A38G G51U], the self-cleavage turned out to be 0.36.

In the case of CCGCCUAACACUGCCAAUGCCGGUCCCAAGCCCGGAUGAAAGUGGAGGGGACGG [A38G G51A], the self-cleavage amounted to 0.72.

For CCGCCUAACACUGACAAUGCCGGUCCCAAGCCCGGAUGAAAGUGGAGGGGGCGG [A38G C14A], the self-cleavage stood at 0.07.

As to CCGCCUAACACUGGCAAUGCCGGUCCCAAGCCCGGAUGAAAGUGGAGGGGGCGG [A38G C14G], the self-cleavage is 0.13.

On to CCGCCUAACACUGUCAAUGCCGGUCCCAAGCCCGGAUGAAAGUGGAGGGGGCGG [A38G C14U], for which the self-cleavage stood at 0.13.

Regarding CCGCCUAACACUGCCAAUGCCGGUCCCAAGCCCGGAUGAAAGUGGAGGGGGUGG [A38G C52U], the self-cleavage stood at 0.95.

In the case of CCGCCUAACACUGCCAAUGCCGGUCCCAAGCCCGGAUGAAAGUGGAGGGGGGGG [A38G C52G], the self-cleavage was determined as 0.96.

As for CCGCCUAACACUGCCAAUGCCGGUCCCAAGCCCGGAUGAAAGUGGAGGGGGAGG [A38G C52A], the self-cleavage was found to be 1.02.

For the variant CCGCCUAAAACUGCCAAUGCCGGUCCCAAGCCCGGAUGAAAGUGGAGGGGGCGG [A38G C9A], the self-cleavage is 0.45.

Consider CCGCCUAAGACUGCCAAUGCCGGUCCCAAGCCCGGAUGAAAGUGGAGGGGGCGG [A38G C9G], for which the self-cleavage is 0.88.

CCGCCUAAUACUGCCAAUGCCGGUCCCAAGCCCGGAUGAAAGUGGAGGGGGCGG [A38G C9U]: the self-cleavage amounted to 0.7.

Regarding CCGCCUAACACUGCCAAUGCCGGUCCCAAGACCGGAUGAAAGUGGAGGGGGCGG [A38G C31A], the self-cleavage was 0.03.

For the variant CCGCCUAACACUGCCAAUGCCGGUCCCAAGGCCGGAUGAAAGUGGAGGGGGCGG [A38G C31G], the self-cleavage was determined as 0.13.

In the case of CCGCCUAACACUGCCAAUGCCGGUCCCAAGUCCGGAUGAAAGUGGAGGGGGCGG [A38G C31U], the self-cleavage worked out at 0.73.

As for CCGCCUAACACUGCCAAUGCCGGUCCCAAGCCCGGAUGAAAGUGGGGGGGGCGG [A38G A46G], the self-cleavage was 0.08.

Turning to CCGCCUAACACUGCCAAUGCCGGUCCCAAGCCCGGAUGAAAGUGGUGGGGGCGG [A38G A46U], the self-cleavage turned out to be 0.07.

Consider CCGCCUAACACUGCCAAUGCCGGUCCCAAGCCCGGAUGAAAGUGGCGGGGGCGG [A38G A46C], for which the self-cleavage came out at 0.08.

As for CCGCCUAACACUGCCAAUGCCUGUCCCAAGCCCGGAUGAAAGUGGAGGGGGCGG [A38G G22U], the self-cleavage is 0.85.

Take CCGCCUAACACUGCCAAUGCCAGUCCCAAGCCCGGAUGAAAGUGGAGGGGGCGG [A38G G22A]: the self-cleavage was determined as 1.01.

CCGCCUAACACUGCCAAUGCCCGUCCCAAGCCCGGAUGAAAGUGGAGGGGGCGG [A38G G22C]: the self-cleavage worked out at 0.13.

As for CCGCCUAACACUGCCAAUGCCGGUCCCAAGCCCGGAUGAAAGUAGAGGGGGCGG [A38G G44A], the self-cleavage was found to be 0.93.

Regarding CCGCCUAACACUGCCAAUGCCGGUCCCAAGCCCGGAUGAAAGUUGAGGGGGCGG [A38G G44U], the self-cleavage came to 0.95.

For the variant CCGCCUAACACUGCCAAUGCCGGUCCCAAGCCCGGAUGAAAGUCGAGGGGGCGG [A38G G44C], the self-cleavage came to 0.98.

As to CCGCCUAACACUGCCAAUGCCGGUCCCAAGCCCGGAUGAAAGUGGAGUGGGCGG [A38G G48U], the self-cleavage was found to be 0.07.

In the case of CCGCCUAACACUGCCAAUGCCGGUCCCAAGCCCGGAUGAAAGUGGAGAGGGCGG [A38G G48A], the self-cleavage stood at 0.11.

For CCGCCUAACACUGCCAAUGCCGGUCCCAAGCCCGGAUGAAAGUGGAGCGGGCGG [A38G G48C], the self-cleavage was 0.1.

Regarding CCGCCUAACACUGCCAAUACCGGUCCCAAGCCCGGAUGAAAGUGGAGGGGGCGG [A38G G19A], the self-cleavage was 0.46.

Take CCGCCUAACACUGCCAAUCCCGGUCCCAAGCCCGGAUGAAAGUGGAGGGGGCGG [A38G G19C]: the self-cleavage is 0.06.

With CCGCCUAACACUGCCAAUUCCGGUCCCAAGCCCGGAUGAAAGUGGAGGGGGCGG [A38G G19U], the self-cleavage is 0.14.

For the variant CCGCCUAACACUGCGAAUGCCGGUCCCAAGCCCGGAUGAAAGUGGAGGGGGCGG [A38G C15G], the self-cleavage stood at 0.35.

Turning to CCGCCUAACACUGCAAAUGCCGGUCCCAAGCCCGGAUGAAAGUGGAGGGGGCGG [A38G C15A], the self-cleavage was found to be 0.33.

As for CCGCCUAACACUGCUAAUGCCGGUCCCAAGCCCGGAUGAAAGUGGAGGGGGCGG [A38G C15U], the self-cleavage was 0.47.

CCGCCUAACACUGCCAAUGCCGGUCCCAAGCCCGCAUGAAAGUGGAGGGGGCGG [A38G G35C]: the self-cleavage was 0.26.

In the case of CCGCCUAACACUGCCAAUGCCGGUCCCAAGCCCGUAUGAAAGUGGAGGGGGCGG [A38G G35U], the self-cleavage is 0.86.

Consider CCGCCUAACACUGCCAAUGCCGGUCCCAAGCCCGAAUGAAAGUGGAGGGGGCGG [A38G G35A], for which the self-cleavage came to 0.83.

Consider CCGCCUAACACUGCCAAUGCCGGUCCCAAGCCCGGAUGAAAAUGGAGGGGGCGG [A38G G42A], for which the self-cleavage is 0.7.

For CCGCCUAACACUGCCAAUGCCGGUCCCAAGCCCGGAUGAAAUUGGAGGGGGCGG [A38G G42U], the self-cleavage was found to be 0.12.

As to CCGCCUAACACUGCCAAUGCCGGUCCCAAGCCCGGAUGAAACUGGAGGGGGCGG [A38G G42C], the self-cleavage came to 0.23.

Turning to CCGCCUAACACUGCCAAUGCCGGUCCCAAGCCCGGAUGAAAGUGGAGGGGGCCG [A38G G53C], the self-cleavage was 0.09.

Take CCGCCUAACACUGCCAAUGCCGGUCCCAAGCCCGGAUGAAAGUGGAGGGGGCAG [A38G G53A]: the self-cleavage was 0.8.

CCGCCUAACACUGCCAAUGCCGGUCCCAAGCCCGGAUGAAAGUGGAGGGGGCUG [A38G G53U]: the self-cleavage worked out at 0.31.

In the case of CCGCCUAACACUGCCAAUGCCGGUCCCAAGCCCAGAUGAAAGUGGAGGGGGCGG [A38G G34A], the self-cleavage came out at 0.84.

Turning to CCGCCUAACACUGCCAAUGCCGGUCCCAAGCCCCGAUGAAAGUGGAGGGGGCGG [A38G G34C], the self-cleavage was 0.59.

On to CCGCCUAACACUGCCAAUGCCGGUCCCAAGCCCUGAUGAAAGUGGAGGGGGCGG [A38G G34U], for which the self-cleavage was determined as 0.74.
